Laboratory results: article PMC7839511 (Antiviral Research, 2021)

Assays:
Assay type in all cases: biochemical
Human Cathepsin L = Human Cathepsin L (Homo sapiens, UniProt P07711); experiment: Human cathepsin L assay; details: FRET Cathepsin L IC50, 10 pM human cathepsin L, 2 μM Z-FR-AMC, pH 5.5
Method in brief: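 Human enzyme, 10 pM final, preincubated 30 min with test compound at ambient temperature in 20 mM sodium acetate, 1 mM EDTA, 0.005% Brij-35, 5 mM DTT, pH5.5. Started with 2 μM Z-FR-AMC (final). Fluorescence (355/460 excitation/emission) read at 2-min intervals over 30 min. IC50 from four-parameter curve fit.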

[1] = target: rhinovirus HRV3C protease (Human rhinovirus 14, UniProt P03303); experiment: 3CLpro and HRV3C duplex SAMDI-MS assay, HRV3C readout
Method in brief: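 Enzymes preincubated 30 min with test compound. Biotinylated cognate peptides added (10 µM each, final). Reaction ran 30 min, then formic acid quench and bicarbonate neutralisation. Captured on SAMDI chips for 1 h; product conversion AUCprod/(AUCInt Stnd + AUCprod).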

SARS-CoV-2 3CLpro = SARS-CoV-2 3CLpro (Severe acute respiratory syndrome coronavirus 2, UniProt P0DTD1); details: duplex SAMDI-MS assay

Chain of rhinovirus HRV3C protease (P03303 1538-1719 limits assumed): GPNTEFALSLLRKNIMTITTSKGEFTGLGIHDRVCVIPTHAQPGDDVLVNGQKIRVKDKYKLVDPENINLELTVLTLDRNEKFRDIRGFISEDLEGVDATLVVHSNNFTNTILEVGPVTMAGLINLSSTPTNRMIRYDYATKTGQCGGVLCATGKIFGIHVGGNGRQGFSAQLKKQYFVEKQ
Chain of Human Cathepsin L (P07711 114-333): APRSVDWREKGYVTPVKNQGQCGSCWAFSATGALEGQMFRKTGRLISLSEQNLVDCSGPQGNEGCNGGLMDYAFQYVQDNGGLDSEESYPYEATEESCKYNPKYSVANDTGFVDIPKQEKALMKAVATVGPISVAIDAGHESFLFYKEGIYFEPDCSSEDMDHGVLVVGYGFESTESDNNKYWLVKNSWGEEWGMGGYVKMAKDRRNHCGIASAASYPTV

Row | SMILES | IC50 (Human Cathepsin L) [nM] | IC50 [1] [nM] | inhibition of 3CLpro (in words) (SARS-CoV-2 3CLpro)
1 | CC(C)(C)NC(=O)N[C@H](C(=O)N1C[C@H]2[C@@H]([C@H]1C(=O)NC(CC1CCC1)C(=O)C(N)=O)C2(C)C)C(C)(C)C (some centres unmarked) [Boceprevir] | 2300 | > 100000 | –
2 | CCOC(=O)/C=C/[C@H](C[C@@H]1CCNC1=O)NC(=O)[C@@H](CC(=O)[C@@H](NC(=O)c1cc(C)on1)C(C)C)Cc1ccc(F)cc1 [Rupintrivir] | 4400 | 1.04 | no observed inhibition
